Test results: ChEMBL document CHEMBL1132160, “Structure-antiviral activity relationship in the series of pyrimidine and purine N-[2-(2-phosphonomethoxy)ethyl] nucleotide analogues. 1. Derivatives substituted at the carbon atoms of the base” (J Med Chem, 1999); call rule not given here
Converted amounts (≈) assume the structure as drawn.

What was measured:
[1] = Inhibitory activity against murine sarcoma virus induced transformation of murine C3H/3T3 embryo fibroblasts; format: functional, Mus musculus
Summary of the method: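 Murine C3H/3T3 embryo fibroblasts were seeded at 5 × 10⁵ cells/mL. After 24 h they were infected with 80 focus-forming units of MSV for 90–120 min at 37 °C. The medium was then replaced with fresh medium containing various compound concentrations, and transformation was examined microscopically after 6 days.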

Human alphaherpesvirus 1 [2] = assay: Inhibition of herpes simplex virus type 1 (HSV-1) F strain; format: functional, organism-based
Summary of the method: (§1)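 Confluent E6SM cell cultures were inoculated with 100 CCID50 of virus and allowed 1 h for adsorption. Residual virus was then removed, and the cells were incubated with test compound at 400, 200, 100, ... μg/mL. Viral cytopathicity was scored once it reached completion in untreated infected controls.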

Vaccinia virus [3] = assay: Inhibitory activity against vaccinia virus (VV); format: functional, organism-based; details: Orthopoxvirus vaccinia
Summary of the method: (§2)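 Confluent E6SM cell cultures were inoculated with 100 CCID50 of virus and left for 1 h adsorption, then residual virus was removed. Cultures were incubated with test compound at serial concentrations (400, 200, 100, ... μg/mL). Virus-induced cytopathicity was scored once it reached completion in untreated infected control cultures.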

[4] = Inhibitory activity against herpes simplex virus type 2 (HSV-2) 196 strain; format: functional; summary of the method: as §1
Human alphaherpesvirus 2 [5] = assay: Inhibitory activity against herpes simplex virus type 2 (HSV-2) Lyons strain; format: functional, organism-based; summary of the method: as §1
Cytomegalovirus [6] = assay: Inhibitory activity against cytomegalovirus (CMV) AD 169 strain; format: functional, organism-based; details: Human betaherpesvirus 5
Summary of the method: (§3)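 HEL cell cultures, grown to confluence, received 100 CCID50 of virus. After 1 h adsorption, the inoculum was removed and the cultures were incubated with serial concentrations of compound (400, 200, 100, ... μg/mL).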

[7] = tested on: Human immunodeficiency virus 2; assay: Inhibition of human immunodeficiency virus type 2 (HIV-2) induced cytopathogenicity in CEM cells; format: functional, organism-based; details: Human immunodeficiency virus 2, CCRF-CEM
[8] = tested on: Human immunodeficiency virus 2; assay: Inhibitory activity against human immunodeficiency virus type 2 (HIV-2) induced cytopathogenicity in MT-4 cells; format: functional, organism-based; details: Human immunodeficiency virus 2, MT4
Human alphaherpesvirus 2 [9] = assay: Inhibitory activity against herpes simplex virus type 2 (HSV-2) G strain; format: functional, organism-based; summary of the method: as §1
Human alphaherpesvirus 1 [10] = assay: Inhibitory activity against herpes simplex virus type 1 (HSV-1) McIntyre strain; format: functional, organism-based; summary of the method: as §1
[11] = tested on: Human immunodeficiency virus 1; assay: Inhibitory activity of compound against human immunodeficiency virus type 1 (HIV-1) induced cytopathogenicity in MT-4 cells; format: functional, organism-based; details: Human immunodeficiency virus 1, MT4
Summary of the method: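 Human MT-4 cells (~4 × 10⁵ cells/mL) were infected with 100 CCID50 of HIV-1 (IIIB)/mL and seeded into wells containing compound dilutions. After 5 days at 37 °C, viable cells were counted by trypan blue exclusion in a blood cell counting chamber.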

HEL = assay: Compound was evaluated for inhibitory activity against varicella zoster virus thymidine kinase (VZV TK-) 07/1 strain; NA=not active; format: functional, cell-based, Homo sapiens
Human alphaherpesvirus 1 [12] = assay: Inhibitory activity against herpes simplex virus type 1 (HSV-1) KOS strain; format: functional, organism-based; summary of the method: as §1
Cytomegalovirus [13] = assay: Inhibitory activity against cytomegalovirus (CMV) Davis strain; format: functional, organism-based; details: Human betaherpesvirus 5; summary of the method: as §3
[14] = tested on: Human immunodeficiency virus 1; assay: Inhibition of human immunodeficiency virus type 1 (HIV-1) induced cytopathogenicity in CEM cells; format: functional, organism-based; details: Human immunodeficiency virus 1, CCRF-CEM
Summary of the method: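 CEM cells (~3 × 10⁵ cells/mL) were infected with 100 CCID50 of HIV-1 (IIIB)/mL and plated with dilutions of compound. After 4 days at 37 °C, giant cell formation was assessed microscopically.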

Vaccinia virus [15] = assay: Inhibitory activity against vaccinia virus (VV).; format: functional, organism-based, Orthopoxvirus vaccinia; summary of the method: as §2
Human alphaherpesvirus 1 [16] = assay: Inhibitory activity against herpes simplex virus type 1 (HSV-1) KOS strain.; format: functional, organism-based; summary of the method: as §1
Human alphaherpesvirus 2 [17] = assay: Inhibitory activity against herpes simplex virus type 2 (HSV-2) G strain.; format: functional, organism-based; summary of the method: as §1
E6SM [18] = assay: Inhibitory activity against herpes simplex virus type 2 (HSV-2) Lyons strain.; format: functional, cell-based, Homo sapiens; summary of the method: as §1
Human alphaherpesvirus 2 [19] = assay: Inhibitory activity against herpes simplex virus type 2 (HSV-2) 196 strain.; format: functional, organism-based; summary of the method: as §1
Human alphaherpesvirus 1 [20] = assay: Inhibitory activity against herpes simplex virus type 1 (HSV-1) F strain; format: functional, organism-based; summary of the method: as §1
Human alphaherpesvirus 1 [21] = assay: Inhibitory activity against herpes simplex virus type 1 thymidine kinase (HSV-1 TK-) VMW 1837 strain.
Human alphaherpesvirus 1 [22] = assay: Iactivity against herpes simplex virus type 1 (HSV-1) McIntyre strain.; format: functional, organism-based; summary of the method: as §1
E6SM [23] = assay: Compound was evaluated for inhibitory activity against herpes simplex virus type 1 thymidine kinase (HSV-1 TK-) B2006 strain; NA=not active; format: functional, cell-based, Homo sapiens; summary of the method: as §1

| Structure (SMILES) | EC50 [1] [µg/mL] | EC50 (Human alphaherpesvirus 1 [2]) [µg/mL] | EC50 (Vaccinia virus [3]) [µg/mL] | EC50 [4] [µg/mL] | EC50 (Human alphaherpesvirus 2 [5]) [µg/mL] | EC50 (Cytomegalovirus [6]) [µg/mL] | EC50 [8] [µg/mL] | EC50 (Human alphaherpesvirus 2 [9]) [µg/mL] | EC50 (Human alphaherpesvirus 1 [10]) [µg/mL] | EC50 [11] [µg/mL] | EC50 (Human alphaherpesvirus 1 [12]) [µg/mL] | EC50 (Cytomegalovirus [13]) [µg/mL] | EC50 (Vaccinia virus [15]) | EC50 (Human alphaherpesvirus 1 [16]) | EC50 (Human alphaherpesvirus 2 [17]) | EC50 (E6SM [18]) | EC50 (Human alphaherpesvirus 2 [19]) | EC50 (Human alphaherpesvirus 1 [20]) | EC50 (Human alphaherpesvirus 1 [21]) | EC50 (Human alphaherpesvirus 1 [22]) | also measured |
| --- | --- | --- | --- | --- | --- | --- | --- | --- | --- | --- | --- | --- | --- | --- | --- | --- | --- | --- | --- | --- | --- |
| Nc1ncnc2c1ccn2CCOCP(=O)(O)O | 4.1 (≈ 15.1 µM) | 150 (≈ 551 µM) | 150 (≈ 551 µM) | 200 (≈ 735 µM) | 100 (≈ 367 µM) | > 50 | 8.27 (≈ 30.4 µM) | 70 (≈ 257 µM) | 100 (≈ 367 µM) | 7.56 (≈ 27.8 µM) | 200 (≈ 735 µM) | > 50 |  |  |  |  |  |  |  |  | EC50 [7]: 2.5 µg/mL (≈ 9.18 µM); EC50 (HEL): Not Active; EC50 [14]: 4 µg/mL (≈ 14.7 µM) |
| Nc1nccc(OCCOCP(=O)(O)O)n1 | 2.33 (≈ 9.35 µM) | > 200 |  | > 200 | 300 (≈ 1200 µM) | > 100 | > 100 | > 200 | 300 (≈ 1200 µM) | > 100 | > 200 | > 100 | Not Active |  |  |  |  |  |  |  |  |
| CC(C)OP(=O)(COCCn1cnc2c(N)nc(Cl)nc21)OC(C)C | > 100 |  |  |  |  | 0.65 (≈ 1.66 µM) |  |  |  | > 20 |  | 0.7 (≈ 1.79 µM) | Not Active | Not Active | Not Active | Not Active | Not Active | Not Active | Not Active | Not Active | EC50 (HEL): Not Active |
| Nc1ncc2ncn(CCOCP(=O)(O)O)c2n1 | 0.1 (≈ 0.366 µM) | 20 (≈ 73.2 µM) |  | 150 (≈ 549 µM) | 70 (≈ 256 µM) | > 100 | 50 (≈ 183 µM) | 400 (≈ 1460 µM) | 20 (≈ 73.2 µM) | 40.9 (≈ 150 µM) | 70 (≈ 256 µM) | > 100 | Not Active |  |  |  |  |  |  |  |  |
| Nc1nc(Cl)nc2c1ncn2CCOCP(=O)(O)O | 18.2 (≈ 59.2 µM) |  | > 40 |  |  | 88 (≈ 286 µM) | > 100 |  |  | > 100 |  | 85 (≈ 276 µM) |  | Not Active | Not Active | Not Active | Not Active | Not Active | Not Active | Not Active |  |
| CC(C)OP(=O)(COCCn1cnc2c(Cl)nc(N)nc21)OC(C)C | > 100 |  |  |  |  | 40 (≈ 102 µM) | > 100 |  |  | > 100 |  | 10 (≈ 25.5 µM) | Not Active | Not Active | Not Active | Not Active | Not Active | Not Active | Not Active | Not Active |  |
| Nc1cnn(CCOCP(=O)(O)O)c(=O)n1 | > 100 |  |  |  |  | > 100 | > 100 |  |  | > 100 |  | > 100 |  | Not Active | Not Active | Not Active | Not Active | Not Active | Not Active | Not Active |  |
| Nc1nc(O)c2c(ncn2CCOCP(=O)(O)O)n1 | 96 (≈ 332 µM) | 200 (≈ 692 µM) | > 400 | 200 (≈ 692 µM) | > 400 | > 50 |  | 300 (≈ 1040 µM) | 150 (≈ 519 µM) |  | 300 (≈ 1040 µM) | > 50 |  |  |  |  |  |  |  |  | EC50 [7]: > 100 µg/mL; EC50 (HEL): Not Active; EC50 [14]: > 100 µg/mL |
| CC(C)OP(=O)(COCCn1cnc2nc(N)nc(O)c21)OC(C)C | > 200 | > 200 | > 200 | > 200 | > 200 | > 50 |  | > 200 | > 200 |  | > 200 | > 50 |  |  |  |  |  |  |  |  | EC50 [7]: > 100 µg/mL; EC50 (HEL): Not Active; EC50 [14]: > 100 µg/mL |
| Nc1nccc2c1ncn2CCOCP(=O)(O)O | > 100 |  |  |  |  | 70 (≈ 257 µM) |  |  |  | > 200 |  | 400 (≈ 1470 µM) | Not Active | Not Active | Not Active | Not Active | Not Active | Not Active | Not Active | Not Active | EC50 (E6SM [23]): Not Active |
| CSc1ncnc2c1ncn2CCOCP(=O)(O)O | > 200 |  |  |  |  | > 400 | > 400 |  |  | > 200 |  | > 400 | Not Active | Not Active | Not Active | Not Active | Not Active | Not Active | Not Active | Not Active | EC50 (E6SM [23]): Not Active |
| Nc1ccn(CCOCP(=O)(O)O)c(=O)c1 | > 100 |  | > 40 |  |  | 100 (≈ 403 µM) | > 100 |  |  | > 100 |  | > 100 |  | Not Active | Not Active | Not Active | Not Active | Not Active | Not Active | Not Active |  |
| Nc1ncnc2c1nc(Br)n2CCOCP(=O)(O)O | > 200 |  |  |  |  | > 50 | > 100 |  |  | > 100 |  | > 50 | Not Active | Not Active | Not Active | Not Active | Not Active | Not Active | Not Active | Not Active | EC50 (E6SM [23]): Not Active; EC50 [7]: > 100 µg/mL; EC50 [14]: > 100 µg/mL |
